Common to all, as to assay type: functional
The test system of test [1] is Staphylococcus aureus. The experiment in a line: Antibacterial activity against Staphylococcus aureus NCIM 5021 at 100 ug/disk after 24 hrs by agar disk diffusion method. The conditions noted are these: NCIM 5021, 24 h, read-out: IZ. The method in brief:
(§1)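 Agar disc diffusion on nutrient agar plates pre-inoculated with each bacterium. Sterile 6 mm filter-paper discs were moistened with compound in DMSO at the stated per-disc amount. Plates were incubated at 37 °C, and the growth-inhibition zone diameter was read after 24 h. Each determination was run in triplicate, and the mean of three independent readings is reported.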

The test system of test [2] is Staphylococcus aureus. Description: Antibacterial activity against Staphylococcus aureus NCIM 5021 at 200 ug/disk after 24 hrs by agar disk diffusion method. The following applies: NCIM 5021, 24 h, read-out: IZ. The method in brief: as §1
Background: A growth-free zone around the sample is the usual read-out of agar diffusion tests.

Test [3] has as its system Bacillus subtilis. The experiment in a line: Antibacterial activity against Bacillus subtilis NCIM 2063 at 100 ug/disk after 24 hrs by agar disk diffusion method. The following applies: NCIM 2063, 24 h, read-out: IZ. An outline of the steps: as §1
Test [4] deals with Bacillus subtilis. The experiment in a line: Antibacterial activity against Bacillus subtilis NCIM 2063 at 200 ug/disk after 24 hrs by agar disk diffusion method. The conditions noted are these: NCIM 2063, 24 h, read-out: IZ. An outline of the steps:
as §1

The subject of test [5] is Klebsiella pneumoniae. The experiment in a line: Antibacterial activity against Klebsiella pneumoniae NCIM 2957 at 100 ug/disk after 24 hrs by agar disk diffusion method. The following applies: NCIM 2957, 24 h, read-out: IZ. An outline of the steps: as §1
Test [6] has as its system Klebsiella pneumoniae. Description: Antibacterial activity against Klebsiella pneumoniae NCIM 2957 at 200 ug/disk after 24 hrs by agar disk diffusion method. The conditions noted are these: NCIM 2957, 24 h, read-out: IZ. The method in brief: as §1
The test system of test [7] is Proteus vulgaris. The experiment in a line: Antibacterial activity against Proteus vulgaris NCIM 2027 at 100 ug/disk after 24 hrs by agar disk diffusion method. The following applies: NCIM 2027, 24 h, read-out: IZ. An outline of the steps:
as §1

Test [8] deals with Proteus vulgaris. The experiment in a line: Antibacterial activity against Proteus vulgaris NCIM 2027 at 200 ug/disk after 24 hrs by agar disk diffusion method. The following applies: NCIM 2027, 24 h, read-out: IZ. An outline of the steps:
as §1

For test [9], the system named is Fusarium solani. Description: Antifungal activity against Fusarium solani NCIM 1330 at 100 ug/disk after 48 hrs by agar disk diffusion method. The conditions noted are these: NCIM 1330, 48 h, read-out: IZ. The method in brief:
(§2)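 Fungal disc diffusion on nutrient agar plates pre-inoculated with each fungus. 6 mm sterile paper discs carried the compound in DMSO at the stated amount per disc. Plates were held at 37 °C, and inhibition-zone diameter was measured after 48 h. Values are the mean of three independent triplicate readings.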

The subject of test [10] is Fusarium solani. The experiment in a line: Antifungal activity against Fusarium solani NCIM 1330 at 200 ug/disk after 48 hrs by agar disk diffusion method. The following applies: NCIM 1330, 48 h, read-out: IZ. The method in brief:
as §2

The test system of test [11] is Curvularia lunata. The experiment in a line: Antifungal activity against Curvularia lunata NCIM 716 at 100 ug/disk after 48 hrs by agar disk diffusion method. The conditions noted are these: NCIM 716, 48 h, read-out: IZ. The method in brief:
as §2

Test [12] has as its system Curvularia lunata. Description: Antifungal activity against Curvularia lunata NCIM 716 at 200 ug/disk after 48 hrs by agar disk diffusion method. The conditions noted are these: NCIM 716, 48 h, read-out: IZ. An outline of the steps:
as §2

In test [13] the test system is Aspergillus niger. Description: Antifungal activity against Aspergillus niger NCIM 596 at 100 ug/disk after 48 hrs by agar disk diffusion method. The following applies: NCIM 596, 48 h, read-out: IZ. The method in brief: as §2
For test [14], the system named is Aspergillus niger. The experiment in a line: Antifungal activity against Aspergillus niger NCIM 596 at 200 ug/disk after 48 hrs by agar disk diffusion method. The conditions noted are these: NCIM 596, 48 h, read-out: IZ. The method in brief: as §2
Test [15] has as its system Radical scavenging activity. Description: Antioxidant activity assessed as DPPH free radical scavenging activity at 100 uM after 20 mins. The method in brief:
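DPPH scavenging: compound solutions were added to DPPH in dioxane/ethanol and kept at ambient temperature for 20 min. Absorbance was read at 517 nm. The test–control difference was expressed as percent DPPH radical scavenging.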
In general terms: Loss of DPPH colour is used to gauge radical scavenging.

Test [16] in a line: Antioxidant activity assessed as nitric oxide production at 100 uM after 120 mins by Griess reagent method. An outline of the steps: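 Nitric oxide assay with Griess read-out. At intervals, 0.5 ml of incubation solution was mixed with 0.5 ml Griess reagent (1% sulfanilamide, 0.1% N-naphthylethylenediamine dihydrochloride, 2% o-phosphoric acid in water). The control received an equal amount of solvent and was handled identically.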

Broadly, the inhibition is the drop in the measured response relative to a control, in per cent. Regarding `Cc1ccc(S(=O)(=O)CC(C2C(N)=NC(=O)N=C2N)S(=O)(=O)c2ccc(C)cc2)cc1` (stereo not drawn), the zone of inhibition at 100 µg/disc was 21 mm in [1]; 22 mm in [3]; 17 mm in [5]; 16 mm in [7]; 13 mm in test [9]; 16 mm in test [11]. Besides, the zone of inhibition at 100 µg/disc in [13] was 11 mm. Further, the zone of inhibition at 200 µg/disc was determined as 23 mm in test [2]; 24 mm in test [4]; 19 mm in test [6]; 18 mm in test [8]; 16 mm in [10]; 18 mm in [12]. For the same compound, the zone of inhibition at 200 µg/disc in test [14] worked out at 15 mm. Besides, the inhibition was found to be 28.1% in test [15] and 27.9% in test [16].

As for `Cc1ccc(C(=O)CC(C(=O)c2ccc(C)cc2)C2C(=N)ON=C2N)cc1` (stereo not drawn), the zone of inhibition at 100 µg/disc in test [1] was determined as 22 mm; in test [3], 26 mm; in [5], 22 mm; in test [7], 21 mm; in test [9], 32 mm; in [11], 31 mm. Moreover, the zone of inhibition at 100 µg/disc in test [13] stood at 24 mm. Further, the zone of inhibition at 200 µg/disc in test [2] worked out at 25 mm; in [4], 28 mm; in test [6] it was 24 mm; in test [8] it was 23 mm; in [10] it was 34 mm; in test [12], 33 mm. For the same compound, in test [14], the zone of inhibition at 200 µg/disc was 27 mm. In addition, the inhibition in [15] turned out to be 58.1%; in test [16], 54.3%.

For `NC1=NC(=O)N=C(N)C1C(CC(=O)c1ccc(Cl)cc1)C(=O)c1ccc(Cl)cc1` (stereo not drawn), the zone of inhibition at 100 µg/disc is 13 mm in [1]; 12 mm in test [3]; 11 mm in test [5]; 10 mm in [7]; 17 mm in test [9]; 14 mm in [11]. Besides, the zone of inhibition at 100 µg/disc in [13] turned out to be 16 mm. In addition, the zone of inhibition at 200 µg/disc turned out to be 15 mm in test [2]; 14 mm in test [4]; 13 mm in test [6]; 12 mm in [8]; 19 mm in test [10]; 18 mm in [12]. Also, in test [14], the zone of inhibition at 200 µg/disc turned out to be 20 mm. Further, the figures for the inhibition in [15] and in test [16] were 41% and 39.4%, respectively.

In the case of `CN1C(=N)C(C(CS(=O)(=O)c2ccc(Cl)cc2)S(=O)(=O)c2ccc(Cl)cc2)C(=N)N(C)C1=O` (stereo not drawn), the zone of inhibition at 100 µg/disc in [1] stood at 16 mm; in test [3] it was 15 mm; in [5], 12 mm; in test [7] it was 11 mm; in test [9], 16 mm; in test [11] it was 17 mm. Moreover, in test [13], the zone of inhibition at 100 µg/disc was determined as 15 mm. Besides, the zone of inhibition at 200 µg/disc came out at 18 mm in test [2]; 17 mm in [4]; 14 mm in [6]; 13 mm in [8]; 19 mm in test [10]; 21 mm in [12]. In addition, the zone of inhibition at 200 µg/disc in test [14] turned out to be 17 mm. Besides, the inhibition in test [15] came to 31.6%; in test [16] it was 30.2%.

For the compound `NC1=NN=C(N)C1C(CC(=O)c1ccccc1)C(=O)c1ccccc1` (stereo not drawn), the zone of inhibition at 100 µg/disc is 27 mm in test [1]; 29 mm in [3]; 27 mm in test [5]; 23 mm in test [7]; 31 mm in test [9]; 30 mm in test [11]. Further, the zone of inhibition at 100 µg/disc in test [13] stood at 29 mm. For the same compound, the zone of inhibition at 200 µg/disc in [2] was determined as 30 mm; in [4] it was 31 mm; in test [6], 29 mm; in test [8] it was 26 mm; in [10] it was 33 mm; in [12], 32 mm. In addition, the zone of inhibition at 200 µg/disc in test [14] is 30 mm. In addition, the inhibition in [15] is 73.7%; in [16], 71.7%.

On to `NC1=NC(=O)N=C(N)C1C(CC(=O)c1ccccc1)C(=O)c1ccccc1` (stereo not drawn), for which the zone of inhibition at 100 µg/disc in test [1] is 11 mm; in [3] it was 16 mm; in [5], 11 mm; in test [7], 12 mm; in [9], 13 mm; in test [11] it was 16 mm. Besides, in test [13], the zone of inhibition at 100 µg/disc came to 14 mm. Moreover, the zone of inhibition at 200 µg/disc in [2] worked out at 14 mm; in [4] it was 15 mm; in test [6], 12 mm; in [8], 14 mm; in test [10], 16 mm; in [12], 20 mm. Further, the zone of inhibition at 200 µg/disc in [14] stood at 17 mm. Moreover, the inhibition in test [15] stood at 24.7%; in test [16] it was 26.8%.

Turning to `NC1=NN=C(N)C1C(CS(=O)(=O)c1ccccc1)S(=O)(=O)c1ccccc1` (stereo not drawn), the zone of inhibition at 100 µg/disc is 30 mm in [1]; 31 mm in test [3]; 28 mm in test [5]; 24 mm in test [7]; 34 mm in test [9]; 33 mm in test [11]. The zone of inhibition at 100 µg/disc in test [13] stood at 31 mm. Further, the zone of inhibition at 200 µg/disc stood at 32 mm in [2]; 33 mm in test [4]; 30 mm in test [6]; 25 mm in [8]; 37 mm in [10]; 36 mm in [12]. The zone of inhibition at 200 µg/disc in [14] came out at 34 mm. In addition, the results for the inhibition in [15] and in test [16] were 58.5% and 60%, respectively.

`Cc1ccc(S(=O)(=O)CC(C2C(N)=NC(=S)N=C2N)S(=O)(=O)c2ccc(C)cc2)cc1` (stereo not drawn): the zone of inhibition at 100 µg/disc in test [1] was 21 mm; in [3], 20 mm; in test [5], 19 mm; in [7] it was 20 mm; in [9], 19 mm; in test [11] it was 21 mm. Also, in test [13], the zone of inhibition at 100 µg/disc was 17 mm. In addition, the zone of inhibition at 200 µg/disc in test [2] was found to be 24 mm; in test [4], 22 mm; in [6], 21 mm; in test [8] it was 20 mm; in test [10] it was 21 mm; in [12], 23 mm. For the same compound, in test [14], the zone of inhibition at 200 µg/disc was found to be 20 mm. The inhibition in test [15] is 38.7%; in test [16], 39.9%.

(Values after ChEMBL document CHEMBL1155297, “Synthesis, antimicrobial and antioxidant activities of substituted pyrazoles, isoxazoles, pyrimidine and thioxopyrimidine derivatives” (2009).)
